Experimental data collected from several papers.
Compare with care: the assays were run in different laboratories.
SQLE: Squalene monooxygenase (SQLE, Homo sapiens, UniProt Q14534)
MAL12: Alpha-glucosidase MAL12 (MAL12, Saccharomyces cerevisiae S288c, UniProt P53341)
FABP1: Fatty acid-binding protein, liver (FABP1, Homo sapiens, UniProt P07148)
SLC22A6: Solute carrier family 22 member 6 (SLC22A6, Homo sapiens, UniProt Q4U2R8)

| SMILES | target | assay | test system | conditions | IC50 |
| --- | --- | --- | --- | --- | --- |
| N#Cc1ccc2c(c1)N(CCCN1CCC(O)CC1)c1ccccc1S2 | SQLE | enzyme activity, inhibitor, absorbance |  | pH 7.4, with preincubation | 1.55 µM |
| Cc1ccc(NC(=O)N2CCN(c3ccnc(Nc4ccc(Cl)cc4)n3)[C@@H](C)C2)cc1 | MAL12 | enzyme activity, inhibitor, absorbance |  | pH 6.9 | 2.42 µM |
| Nc1ccn(C[C@@H](CO)OCP(=O)(O)O)c(=O)n1 | Solute carrier family 22 member 6 (SLC22A6, Homo sapiens, UniProt Q4U2R8, N439A) | transporter uptake, inhibitor, fluorescence |  |  | 225 µM |
| CC1(C)CC(=O)C2=C(C1)n1c(=O)c3ccccc3c(=O)n1C2c1cn(-c2ccccc2)nc1-c1ccc(O)cc1 (centres unmarked) | MAL12 | enzyme activity, inhibitor, absorbance |  |  | 108 µM |
| CCCOc1ccc2c(c1)O/C(=C\c1ccc(OC(C)(C)C(=O)O)c(F)c1)C2=O | FABP1 | cell-free assay, inhibitor, fluorescence |  | pH 7.4 | 9.2 µM |
| C[C@H]1CN(C(=O)Nc2ccc(C(F)(F)F)cc2)CCN1c1ccnc(Nc2ccc(Cl)cc2)n1 | MAL12 | enzyme activity, inhibitor, absorbance |  | pH 6.9 | 1.1 µM |
| N=C(N)c1ccc2cc(OC(=O)c3ccc(N=C(N)N)cc3)ccc2c1 | Coagulation factor IX (F9, Homo sapiens, UniProt P00740) | enzyme activity, inhibitor |  |  | 0.086 µM |
| CN1CCC(CNc2ccc3ncc(-c4cccc(OC(F)(F)F)c4)n3n2)CC1 | Alpha-1A adrenergic receptor (ADRA1A, Homo sapiens, UniProt P35348) | calcium signal, antagonist |  |  | 4.81 µM |
| O=c1cc(-c2ccccc2)oc2cc(O)cc(O)c12 | SQLE | enzyme activity, inhibitor, radiometric |  |  | 4.47 µM |
| COc1ccc(Cl)cc1C(=O)NCCc1ccc(S(=O)(=O)NC(=O)NC2CCCCC2)cc1 | SLC22A6 | transporter uptake, inhibitor, fluorescence |  |  | 2.4 µM |
| C[C@H]1CN(C(=O)Nc2ccc(C(F)(F)F)cc2)CCN1c1ccnc(Nc2ccc(Cl)c(O)c2)n1 | MAL12 | enzyme activity, inhibitor, absorbance |  | pH 6.9 | 0.44 µM |
| CCCOc1ccc2c(c1)O/C(=C\c1ccc(OC(C)(C)C(=O)O)c(C)c1)C2=O | FABP1 | cell-free assay, inhibitor, fluorescence |  | pH 7.4 | 5.8 µM |
| COc1cc(-c2oc3cc(O)cc(O)c3c(=O)c2O)ccc1O | SQLE | enzyme activity, inhibitor, radiometric |  |  | 11.5 µM |
| CCCCOc1ccc2c(c1)O/C(=C\c1cc(C)c(OC(C)(C)C(=O)O)c(C)c1)C2=O | FABP1 | cell-free assay, inhibitor, fluorescence |  | pH 7.4 | 5.3 µM |
| COc1ccc(NC(=O)N2CCN(c3ccnc(Nc4ccc(Cl)cc4)n3)[C@H](C)C2)cc1 | MAL12 | enzyme activity, inhibitor, absorbance |  | pH 6.9 | 23.4 µM |
| CC(=O)C1=C(C)n2c(=O)c3ccccc3c(=O)n2C1c1cn(-c2ccccc2)nc1-c1ccc(Br)cc1 (centres unmarked) | MAL12 | enzyme activity, inhibitor, absorbance |  |  | 18.6 µM |
| CC(C)NC(=O)COc1cccc(-c2nc(Nc3ccc4[nH]ncc4c3)c3ccccc3n2)c1 | SLC22A6 | transporter uptake, inhibitor, radiometric | HEK293 |  | > 1 µM |
| C[C@H]1CN(C(=O)CC#N)[C@]12CCN(c1ncnc3[nH]ccc13)C2 | SLC22A6 | transporter uptake, inhibitor |  |  | 1.59 µM |
| CC(=O)C1=C(C)n2c(=O)c3ccccc3c(=O)n2C1c1cn(-c2ccccc2)nc1-c1ccc(O)cc1 (centres unmarked) | MAL12 | enzyme activity, inhibitor, absorbance |  |  | 494 µM |
| COc1ccc2c(c1)O/C(=C\c1cc(C)c(OC(C)(C)C(=O)O)c(C)c1)C2=O | FABP1 | cell-free assay, inhibitor, fluorescence |  | pH 7.4 | 9 µM |
| OCCN1CCN(CCCN2c3ccccc3Sc3ccc(C(F)(F)F)cc32)CC1 | SQLE | enzyme activity, inhibitor, absorbance |  | pH 7.4, with preincubation | 12.3 µM |
| CC(C)=CCC/C(C)=C/CC/C(C)=C/CC/C=C(\C)CC/C=C(\C)CCCNC1CC1 | SQLE | enzyme activity, inhibitor, radiometric |  |  | 2.68 µM |
| CCCOc1ccc2c(c1)O/C(=C\c1cc(C)c(OC(C)(C)C(=O)O)c(C)c1)C2=O | FABP1 | cell-free assay, inhibitor, fluorescence |  | pH 7.4 | 4.8 µM |
| CC1CN(C(=O)Nc2ccc(Cl)c(Cl)c2)CCN1c1ccnc(Nc2ccc(Cl)cc2)n1 (centres unmarked) | MAL12 | enzyme activity, inhibitor, absorbance |  | pH 6.9 | 2.41 µM |
| CCCOc1ccc2c(c1)O/C(=C\c1ccc(OC(C)(C)C(=O)O)c(Cl)c1)C2=O | FABP1 | cell-free assay, inhibitor, fluorescence |  | pH 7.4 | 7.7 µM |
| C[C@H]1CN(C(=O)Nc2ccc(C(F)(F)F)cc2)CCN1c1ccnc(Nc2ccc(O)cc2)n1 | MAL12 | enzyme activity, inhibitor, absorbance |  | pH 6.9 | 3.71 µM |
| NS(=O)(=O)c1ccc(-n2nc(C(=O)NN=Cc3ccccc3O)cc2-c2ccccc2)cc1 | Focal adhesion kinase 1 (PTK2, Homo sapiens, UniProt Q05397) | enzyme activity, inhibitor, ELISA |  |  | 15.9 µM |
| C[C@H]1CN(C(=O)Nc2ccc(C(F)(F)F)cc2)CCN1c1ccnc(Nc2ccc(Br)cc2)n1 | MAL12 | enzyme activity, inhibitor, absorbance |  | pH 6.9 | 1.59 µM |
| O=c1cc(-c2ccc(O)cc2)oc2cc(O[C@@H]3O[C@H](CO)[C@@H](O)[C@H](O)[C@H]3O)cc(O)c12 | SQLE | enzyme activity, inhibitor, radiometric |  |  | 1.74 µM |
